In one series the test system is MOLT-4 cells. Nature of the series: Xenotransplantation in zebrafish embryos. To be noted: 500 nM, 48 h. In kind it is in vivo. The essentials: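 Wild-type TE zebrafish embryos at 32 hpf each received ~1 nL (~200) CFDA SE-labeled MOLT-4 cells into the perivitelline space, then 1 h at 28 °C. Well-engrafted embryos were treated with test compound (500 nM) or DMSO for 48 h at 35 °C, with development monitored. Embryos were dissociated through a 40 μm strainer and labeled cells quantified by flow cytometry. Fold change was taken against the DMSO-group mean.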

The next series has as its system Hsp70, Hsp40, and Hsp27. Nature of the series: Immunoblot of heat shock response proteins in K562 cells. In kind it is cell-based, human. To be noted: 48 h, cytotoxic concentration. A general note: Immunoblotting shows a protein as a band on a membrane.
Series [1] in a line: Aqueous thermodynamic solubility. The note with it: phosphate-buffered saline, pH 7.4. In kind it is physicochemical.
Series [2] addresses recombinant Hsp90α CTD protein (Homo sapiens, UniProt P07900). The experiment in a line: Cell-free thermal shift assay. In kind it is binding. The note with it: 100 µM. The essentials:
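Recombinant human Hsp90α CTD (residues 563–732, 5 μM) was mixed with test compound in 1× PBS, pH 7.5, and incubated for 2 h. SYPRO orange (6×) was added and samples were heated with increasing temperature up to 95 °C. Tm was compared with the DMSO vehicle control.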

The record followed here is publication PMC9136973 (ACS Central Science, 2022).

Values after ≈ are worked out from the molar mass of the structure shown.

recombinant Hsp90α CTD protein, sequence (P07900 563-732): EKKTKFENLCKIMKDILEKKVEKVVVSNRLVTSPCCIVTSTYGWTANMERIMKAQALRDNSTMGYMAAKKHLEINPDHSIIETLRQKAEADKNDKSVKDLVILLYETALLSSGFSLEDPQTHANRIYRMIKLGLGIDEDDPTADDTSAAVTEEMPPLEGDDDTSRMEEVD

As for `CCNC(=O)c1noc(-c2cc(C(C)C)c(O)cc2O)c1-c1ccc(CN2CCOCC2)cc1` [AUY922], in the series on MOLT-4 cells, the “toxicity on the development of xenotransplanted embryos” value is listed as “No toxicity”. In addition, in the series with MOLT-4 cells (flow cytometry), the “number of transplanted MOLT4 cells vs DMSO-treated group” value was “significantly reduced”. In addition, in the series with Hsp70, Hsp40, and Hsp27, the “induction of heat shock response (expression of Hsp70, Hsp40, Hsp27)” value was “led to HSR induction”. Take `Cc1nccn1CC1CCc2c(c3ccccc3n2C)C1=O` (centres unmarked) [Ondansetron]: the thermodynamic solubility in series [1] was found to be 95 µM (≈ 27.9 µg/mL). Regarding `CO[C@H]1[C@H](OC(=O)c2ccc(C)[nH]2)[C@H](O)[C@@H](Oc2ccc3c(O)c(NC(=O)c4c[nH]c(C(=O)Nc5c(O)c6ccc(O[C@H]7OC(C)(C)[C@@H](OC)[C@H](OC(=O)c8ccc(C)[nH]8)[C@@H]7O)c(C)c6oc5=O)c4C)c(=O)oc3c2C)OC1(C)C` [coumermycin A1], the “effect on thermal stability of Hsp90α CTD protein” value in series [2] was “stabilized”.

For orientation: thermodynamic solubility means solubility found after equilibrating the solid with the medium.
